Shown are actives, neighbours in structure and some others; about 2.3% of the full set was active somewhere.
CSN inh – inhibitors of human CSN-mediated cullin deneddylation; 0.38% of 360,000 active; Q92905; Purified CSN, SCF-Nedd8-OG deneddylation, fluorescence polarization; inhibition, % at 12.5 µM;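 active = pattern-corrected inhibition above about 35%, with an unprinted fluorescence ratio check between 0.5 and 1.5, limit read from the data, passing the limit was not always enough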;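 note: 0% = enzyme with substrate and 100% = substrate without enzyme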
Target sequence (Q92905 whole entry, looked up, one chain of several): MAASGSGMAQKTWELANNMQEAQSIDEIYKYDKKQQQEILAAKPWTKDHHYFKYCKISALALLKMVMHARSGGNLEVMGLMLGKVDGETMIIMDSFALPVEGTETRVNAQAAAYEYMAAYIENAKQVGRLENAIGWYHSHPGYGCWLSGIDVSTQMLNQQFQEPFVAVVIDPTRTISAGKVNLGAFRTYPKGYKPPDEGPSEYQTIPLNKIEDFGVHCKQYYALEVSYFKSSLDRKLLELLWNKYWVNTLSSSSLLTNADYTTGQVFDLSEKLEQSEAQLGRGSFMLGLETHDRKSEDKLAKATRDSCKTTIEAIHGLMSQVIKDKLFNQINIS
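Assay system: purified human Csn5 enzyme expressed in HEK293T cells; measure: % inhibition; also added: SCFSkp2-Nedd8OG substrate at 10 nM final; technique: fluorescence polarization; times: reaction 90 min, room temperature; medium: Tris buffer pH 7.5, NaCl, DTT, Tween-20, trehalose, ovalbumin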
Rpn11 block – Rpn11 (human) deubiquitinase inhibition | O00487 | human 26S proteasome, Ub4-pepOG fluorescence polarization; 20S core pre-blocked with epoxomicin | calls only at 20 µM | 0.59% of 360,000 active | AID 588493;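 active = inhibition at 20 µM, scaled to each plate's controls, above about 33%, limit read from the data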
TPT1 inhibitor – inhibitors of Candida albicans tRNA 2'-phosphotransferase TPT1 | inhibition, % at 5 µM | recombinant caTPT1, FP RNA substrate dephosphorylation | AID 1962 | 0.81% of 300,000 active;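 active = inhibition above the mean of all tested compounds plus 3 SD, set per screening campaign, cut at about 24% in these data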;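 note: plate controls were DMSO alone for no effect and ferristatin control at 100 nM for full effect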
CRFR2-BP ag – CRF-BP/CRF-R2 complex agonism | 0.46% of 350,000 active | HEK293 CRF-R2/CRF-BP, calcium dye fluorescence (FLIPR); percent of saturating CRF peptide response | activation, % at 13.2 µM | AID 588473;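 active = activation of at least 50%, plus an integration ratio under a set limit after plate pattern correction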;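 note: plate controls were neutral control wells without compound for no effect and CRF at EC100 for full effect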
CRFBP-R2 block – blocks CRF-induced signaling of the CRF-BP/CRF-R2 complex | HEK293 CRF-R2/CRF-BP, CRF-induced calcium fluorescence | inhibition, % at 11.8 µM | 0.59% of 350,000 active;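 active = inhibition of the ligand-induced calcium signal above about 50% at the single tested concentration, limit read from the data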
HNF4A DNA FP – change in binding of human HNF4 alpha to DNA; HNF4a-FITC DNA binding, fluorescence polarization, 1 h; P41235; AID 1224865; 0.3% of 360,000 active; activity change, % at 10 µM; in the data active = activity change above about 30%, passing the limit was not always enough
* hit, by the source's call; i = inactive; . = no result shown.

SMILES | CSN inh | Rpn11 block | TPT1 inhibitor | CRFR2-BP ag | CRFBP-R2 block | HNF4A DNA FP
COCCNC(=S)NC1CC2CCCC(C1)N2Cc1cccs1 (stereo not given) | -6 | i | -2 | -1 | -13 | 2
CC1C(c2ccccc2)OCCN1C=NC#N (stereo not given) | 1 | i | . | -2 | -5 | -4
COc1ccc(NS(=O)(=O)c2cccc(-c3nnc4n3CCCCC4)c2)cc1 | 0 | i | 4 | -1 | -13 | 2
Cc1ccc(CNC(=O)CN(c2ccc(C)cc2)S(=O)(=O)c2c(C)nn(C)c2C)cc1 | -4 | i | 1 | -1 | 83* | 0
Cc1ccnc(NC(=O)c2cccc(S(=O)(=O)N3CCCC3)c2)c1 | -3 | i | 2 | -1 | 73* | 1
O=C(CN(c1ccccc1F)S(=O)(=O)c1ccccc1)Nc1ccc2c(c1)OCCO2 | -2 | i | 3 | -4 | 8 | 1
O=C(NNc1cccc(Cl)n1)Nc1cccc(C(F)(F)F)c1 | 7 | i | 2 | -3 | -11 | 0
O=C(NC(=S)Nc1ccc(Br)cn1)c1cncc(Br)c1 | -6 | i | 0 | 1 | -20 | 1
O=C(CNS(=O)(=O)c1ccc([N+](=O)[O-])cc1)N/N=C\c1ccc(O)cc1 | 2 | i | -1 | 65* | -26 | -1
Cc1ccc(C(=O)COc2ccc3c(C)cc(=O)oc3c2)cc1 | -1 | i | 0 | 1 | -7 | 2
C[C@@H]1CN(Cc2nc(-c3cnccn3)no2)C[C@H](C)O1 | 0 | i | 1 | -1 | -6 | 2
Cc1cc(C)nc(SCCC(=O)Nc2ccccc2C)n1 | 0 | i | -3 | 0 | 75* | 4
Cc1ccc(C)c(-n2c3nc(=O)[nH]c(=O)c-3cc3cc([N+](=O)[O-])ccc32)c1 | -11 | i | -18 | 61* | -130 | -18
CCN1CCN(C2=CC3=CC(=C(C#N)C#N)CCC3CC2)CC1 (stereo not given) | -98 | . | . | 500* | i | -114
Cn1c(=O)n(Cc2ccccc2Cl)c2ccccc21 | 3 | i | 0 | 0 | 53* | 1
Cc1ccc(S(=O)(=O)NC(C)C(=O)NC2CCCCCC2)cc1 (stereo not given) | 2 | i | -8 | 0 | 13 | -1
COc1ccccc1-n1c(SCC(N)=O)nnc1-c1ccc(S(=O)(=O)N2CCCCC2)cc1 | -1 | i | -3 | 62* | -89 | -3
Cc1cccc(N=C2NC(=O)/C(=C/c3cccnc3)S2)c1 | 2 | i | 3 | 1 | -8 | 2
Cc1nc2cc(C(=O)O)ccc2n1-c1ccc(F)cc1F | -2 | i | -4 | -2 | 5 | -2
COc1ccc(N/C=C2\CCOC2=O)cc1 | -3 | i | 7 | -3 | 4 | 0
Cc1ccc(NS(=O)(=O)c2ccc3c(c2)NC(=O)CO3)cc1Cl | -1 | i | 3 | 0 | -14 | 1
CCOC(=O)c1c(NC(=O)N/N=C/c2ccc(O)c(OC)c2)sc(C(C)=O)c1C | . | . | 1 | . | . | .
CCN(CC)C(=O)CSc1ncnc2c1nnn2-c1ccc(OC)cc1 | 4 | i | -7 | 1 | 84* | 3
Cc1cc2nc3c(=O)[nH]c(=O)[nH]c3nc2c([N+](=O)[O-])c1N | -80 | i | . | 60* | -23 | -129
Cc1ccc(-n2c(Cl)c(Cl)[nH]c(=O)c2=O)cc1 | 1 | i | 1 | 0 | 51* | 0
Cc1cc(NC(=O)Nc2cc(C)nn2-c2ccccc2)n(-c2ccccc2)n1 | -1 | i | -5 | 0 | 10 | -1
COC(=O)CN1C(=O)COc2ccc(S(=O)(=O)NCc3ccc(Cl)cc3)cc21 | 2 | i | 2 | 1 | 99* | -1
CCOC(=O)/C=c1/s/c(=C/c2ccc3cc(OC)ccc3c2)c(=O)n1CC(=O)NCc1ccc2c(c1)OCO2 | 30 | . | . | 64* | -11 | 81
O=[N+]([O-])c1cc(Cl)cc(/C=N/Nc2nc3ccccc3s2)c1O | -3 | i | -5 | -6 | 82* | -1
O=C(NCCc1csc(-c2ccccc2)n1)c1c(F)cccc1Cl | 5 | i | -2 | -1 | 88* | 2
